Assays:
[1] = Selectivity ratio of inhibition for PDE3A (M1 to Q1141 residues) (unknown origin) by IMAP assay to inhibition for PDE3B (M1 to E1112 residues) (unknown origin) by IMAP assay
[2] = biological target: cGMP-inhibited 3',5'-cyclic phosphodiesterase 3A (Homo sapiens, UniProt Q14432); assay: Inhibition of PDE3A (M1 to Q1141 residues) (unknown origin) using FAM-cAMP as substrate incubated for 45 mins by TR-FRET IMAP assay
How it was run: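 Full-length PDE3A at 1.6 nM with 50 nM FAM-cAMP, 45 min reaction. Buffer 50 mM Tris-HCl pH 7.5, 8.3 mM MgCl2, 1.7 mM EGTA, 0.05% BSA. Compounds run as a concentration curve with a top final concentration of 100 μM. DMSO and 10 μM trequinsin served as controls. TR-FRET read at Ex 337 nm, Em 520/490 nm.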

[3] = Selectivity ratio of inhibition for PDE3A (M1 to Q1141 residues) (unknown origin) by RF-MS assay to inhibition for PDE3B (M1 to E1112 residues) (unknown origin) by RF-MS assay
[4] = biological target: cGMP-inhibited 3',5'-cyclic phosphodiesterase 3B (Homo sapiens, UniProt Q13370); assay: Inhibition of full-length PDE3B (M1 to E1112 residues) (unknown origin) using FAM-cAMP as substrate incubated for 120 mins by TR-FRET IMAP assay
How it was run: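 Buffer 50 mM Tris-HCl pH 7.5, 8.3 mM MgCl2, 1.7 mM EGTA, 0.05% BSA. Compounds run as a concentration curve with a top final concentration of 100 μM. DMSO and 10 μM trequinsin served as controls. Terbium TR-FRET ratio read at 520:490 nm.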

cGMP-inhibited 3',5'-cyclic phosphodiesterase 3B, sequence (Q13370 whole entry, the tested form may be a part): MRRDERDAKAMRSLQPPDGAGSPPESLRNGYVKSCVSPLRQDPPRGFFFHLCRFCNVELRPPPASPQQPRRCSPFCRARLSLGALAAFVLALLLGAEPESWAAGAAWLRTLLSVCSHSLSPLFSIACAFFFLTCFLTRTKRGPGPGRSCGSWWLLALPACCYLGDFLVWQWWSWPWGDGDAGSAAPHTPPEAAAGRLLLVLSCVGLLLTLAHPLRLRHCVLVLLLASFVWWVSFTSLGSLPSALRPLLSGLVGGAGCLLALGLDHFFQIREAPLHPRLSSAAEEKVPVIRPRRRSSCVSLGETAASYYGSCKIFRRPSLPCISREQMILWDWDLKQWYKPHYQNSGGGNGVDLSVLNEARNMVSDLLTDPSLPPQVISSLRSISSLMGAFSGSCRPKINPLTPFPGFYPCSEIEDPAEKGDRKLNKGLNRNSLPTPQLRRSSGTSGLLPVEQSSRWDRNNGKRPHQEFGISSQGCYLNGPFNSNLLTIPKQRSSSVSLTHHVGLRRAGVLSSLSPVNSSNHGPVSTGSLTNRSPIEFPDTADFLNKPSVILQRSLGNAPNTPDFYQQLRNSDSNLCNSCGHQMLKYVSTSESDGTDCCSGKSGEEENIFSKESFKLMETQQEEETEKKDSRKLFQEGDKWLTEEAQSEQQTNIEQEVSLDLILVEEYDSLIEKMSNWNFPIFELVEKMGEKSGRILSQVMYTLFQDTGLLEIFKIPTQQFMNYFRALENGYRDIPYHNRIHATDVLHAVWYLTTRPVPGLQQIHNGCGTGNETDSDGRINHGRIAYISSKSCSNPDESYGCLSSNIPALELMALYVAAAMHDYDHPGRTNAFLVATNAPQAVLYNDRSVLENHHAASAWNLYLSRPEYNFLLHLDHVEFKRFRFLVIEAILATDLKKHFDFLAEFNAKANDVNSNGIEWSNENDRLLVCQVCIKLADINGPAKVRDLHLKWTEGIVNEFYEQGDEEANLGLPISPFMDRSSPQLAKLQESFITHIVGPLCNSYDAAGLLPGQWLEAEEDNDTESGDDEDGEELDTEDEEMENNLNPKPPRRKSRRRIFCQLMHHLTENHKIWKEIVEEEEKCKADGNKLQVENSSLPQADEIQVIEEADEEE
cGMP-inhibited 3',5'-cyclic phosphodiesterase 3A, sequence (Q14432 whole entry, the tested form may be a part): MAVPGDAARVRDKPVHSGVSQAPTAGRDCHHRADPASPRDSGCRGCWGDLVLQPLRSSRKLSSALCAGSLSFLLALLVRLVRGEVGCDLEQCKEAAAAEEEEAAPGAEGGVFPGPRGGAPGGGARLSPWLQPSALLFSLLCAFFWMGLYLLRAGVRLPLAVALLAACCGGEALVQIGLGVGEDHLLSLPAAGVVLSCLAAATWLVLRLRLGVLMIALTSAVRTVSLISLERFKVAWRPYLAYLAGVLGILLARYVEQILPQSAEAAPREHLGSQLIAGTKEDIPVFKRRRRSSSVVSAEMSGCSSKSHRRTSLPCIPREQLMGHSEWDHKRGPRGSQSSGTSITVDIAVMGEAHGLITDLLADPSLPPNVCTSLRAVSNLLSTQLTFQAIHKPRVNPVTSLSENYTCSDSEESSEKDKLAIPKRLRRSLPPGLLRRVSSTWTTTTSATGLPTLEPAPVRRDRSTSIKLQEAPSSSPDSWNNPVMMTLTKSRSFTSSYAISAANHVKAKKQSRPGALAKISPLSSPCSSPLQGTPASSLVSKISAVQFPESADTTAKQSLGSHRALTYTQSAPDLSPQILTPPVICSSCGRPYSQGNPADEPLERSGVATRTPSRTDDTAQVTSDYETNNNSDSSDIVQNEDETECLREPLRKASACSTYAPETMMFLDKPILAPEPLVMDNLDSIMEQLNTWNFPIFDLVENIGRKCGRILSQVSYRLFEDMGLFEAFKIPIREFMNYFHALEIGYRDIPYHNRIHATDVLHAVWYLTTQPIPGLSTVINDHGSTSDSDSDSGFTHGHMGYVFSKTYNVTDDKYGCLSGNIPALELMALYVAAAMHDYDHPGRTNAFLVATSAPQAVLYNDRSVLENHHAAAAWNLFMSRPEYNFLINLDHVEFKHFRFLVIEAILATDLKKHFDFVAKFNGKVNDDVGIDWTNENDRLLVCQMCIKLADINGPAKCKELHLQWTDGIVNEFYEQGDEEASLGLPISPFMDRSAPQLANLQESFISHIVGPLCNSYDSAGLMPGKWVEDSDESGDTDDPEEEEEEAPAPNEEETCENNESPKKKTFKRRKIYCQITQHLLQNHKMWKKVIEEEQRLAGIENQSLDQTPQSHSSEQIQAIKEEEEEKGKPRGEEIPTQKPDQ

| Compound | Selectivity ratio [1] | IC50 [2] [nM] | Selectivity ratio [3] | IC50 [4] [nM] |
| --- | --- | --- | --- | --- |
| COc1ccc2c(OC)cc(C(=O)Nc3cccc(B(O)O)c3)nc2c1 | 1.4 | 12600 | 4.2 | 10000 |
| COc1ccc2c(OC)cc(C(=O)Nc3cc(B(O)O)cc(C(=O)NC(C)C)c3)nc2c1 | 15 | 15800 | 42 | 1000 |
| CNC(=O)[C@@H](NC(=O)c1cc(NC(=O)c2ccc3ccccc3c2)cc(B(O)O)c1)C1CCCCC1 | 0.3 | 1580 | 0.4 | 5010 |
| CNC(=O)[C@@H](NC(=O)c1cc(NC(=O)c2cc(C)c3c(=O)[nH]c(=O)[nH]c3n2)cc(B(O)O)c1)C1CCCCC1 | 0.8 | 15800 | 1.2 | 20000 |
| COc1ccc2c(OC)cc(C(=O)Nc3cc(B(O)O)cc(C(=O)N[C@@H](C(N)=O)C(C)C)c3)nc2c1 | 8.5 | 15800 | 16 | 2000 |
| COc1ccc2c(OC)cc(C(=O)Nc3cc(B(O)O)cc(C(=O)N4Cc5ccncc5C4)c3)nc2c1 | 43 | 12600 | 97 | 316 |
| CNC(=O)[C@H](NC(=O)c1cc(NC(=O)c2cc(C)cc(C)c2OC)cc(B(O)O)c1)C1CCCCC1 | 2.6 | 2000 | 6.6 | 794 |
| COc1ccc2c(OC)cc(C(=O)Nc3cc(B(O)O)cc(C(=O)N4CC(OC5CC5)C4)c3)nc2c1 | 17 | 3160 | 75 | 200 |
| COc1ccc2c(OC)cc(C(=O)Nc3cc(B(O)O)cc(C(=O)NCC(C)C)c3)nc2c1 | 14 | 25100 | 56 | 1580 |
| CNC(=O)c1cc(NC(=O)c2cc(OC)c3ccc(OC)cc3n2)cc(B(O)O)c1 | > 44 | > 100000 | > 107 | 2000 |
| COc1ccc2c(OC)cc(C(=O)Nc3cc(B(O)O)cc(C(=O)N[C@@H]4CCCOC4)c3)nc2c1 | – | 63100 | – | – |
| CNC(=O)[C@H](NC(=O)c1cc(NC(=O)c2nc(C)ncc2OC)cc(B(O)O)c1)C1CCCCC1 | 0.8 | 31600 | 0.8 | 31600 |
| CNC(=O)[C@@H](NC(=O)c1cc(NC(=O)c2cc3ccccc3cn2)cc(B(O)O)c1)C1CCCCC1 | 1 | 3160 | 2 | 3160 |
| CNC(=O)[C@@H](NC(=O)c1cc(NC(=O)c2cc(C)cc(C)c2OC)cc(B(O)O)c1)C1CCCCC1 | 3.4 | 1000 | 6.3 | 316 |
| COc1ccc2c(OC)cc(C(=O)Nc3cc(B(O)O)cc(C(=O)N[C@H](C(N)=O)C(C)C)c3)nc2c1 | 15 | 5010 | 30 | 316 |
| CNC(=O)[C@@H](C)NC(=O)c1cc(NC(=O)c2cc(OC)c3ccc(OC)cc3n2)cc(B(O)O)c1 | 24 | 25100 | 26 | 1000 |
| CNC(=O)[C@@H](NC(=O)c1cc(NC(=O)c2ccc3ccncc3n2)cc(B(O)O)c1)C1CCCCC1 | 0.5 | 158 | 0.7 | 316 |
| CNC(=O)[C@@H](NC(=O)c1cc(NC(=O)c2ccc3ccc(OC)cc3c2)cc(B(O)O)c1)C1CCCCC1 | 1 | 12600 | 1.9 | 10000 |
| COc1ccc2c(OC)cc(C(=O)Nc3cc(B(O)O)cc(C(=O)O)c3)nc2c1 | 3 | 7940 | 5 | 2510 |

| Compound | Selectivity ratio [1] | IC50 [2] [nM] | Selectivity ratio [3] | IC50 [4] [nM] |
| --- | --- | --- | --- | --- |
| CNC(=O)[C@@H](NC(=O)c1cc(NC(=O)c2ccc3cc(OC)ccc3n2)cc(B(O)O)c1)C1CCCCC1 | 1.2 | 1260 | 1 | 1000 |
| COc1ccc2c(OC)cc(C(=O)Nc3cc(B(O)O)cc(C(N)=O)c3)nc2c1 | > 51 | > 100000 | 45 | 2000 |
| COc1ccc2c(OC)cc(C(=O)Nc3cc(B(O)O)cc(C(=O)N(C)Cc4ccccc4)c3)nc2c1 | 21 | 15800 | 62 | 631 |
| COc1ccc2c(OC)cc(C(=O)Nc3cc(B(O)O)cc(C(=O)N4CCCC4)c3)nc2c1 | 46 | 31600 | 46 | 794 |
| CCNC(=O)N1CCCCC(NC(=O)c2cc(O)cc(NC(=O)c3cc(C)cc(C)c3OC)c2)C1 (centres undefined) | 0.8 | 31600 | 1 | 39800 |
| CNC(=O)[C@@H](NC(=O)c1cc(NC(=O)c2ccc3cc(OC)ccc3c2)cc(B(O)O)c1)C1CCCCC1 | 1.3 | 39800 | 1.8 | 31600 |
| CNC(=O)[C@@H](NC(=O)c1cc(NC(=O)c2ccc3ccccc3n2)cc(B(O)O)c1)C1CCCCC1 | 0.5 | 20 | 0.5 | 50.1 |
| CNC(=O)[C@@H](NC(=O)c1cc(NC(=O)c2ccc3ncccc3n2)cc(B(O)O)c1)C1CCCCC1 | 0.7 | 126 | 0.6 | 200 |
| CCNC(=O)N1CCCCC(NC(=O)c2cc(NC(=O)c3cc(C)cc(C)c3OC)cc(B(O)O)c2)C1 (centres undefined) | 2.6 | 501 | 3.8 | 200 |
| CNC(=O)[C@@H](NC(=O)c1cc(NC(=O)c2nccc3ccccc23)cc(B(O)O)c1)C1CCCCC1 | 2 | 398 | 2.7 | 200 |
| CNC(=O)[C@@H](NC(=O)c1cc(NC(=O)c2cc(OC)c3ccc(OC)cc3n2)cc(B(O)O)c1)C1CCCCC1 | 12 | 1000 | 26 | 79.4 |
| CNC(=O)[C@H](NC(=O)c1cc(NC(=O)C(C)Oc2c(C)cccc2C)cc(B(O)O)c1)C1CCCCC1 (some centres undefined) | 3.3 | 79400 | 4.7 | 25100 |
| CNC(=O)[C@H](NC(=O)c1cc(NC(=O)c2cc(OC)c3ccc(OC)cc3n2)cc(B(O)O)c1)C1CCCCC1 | 37 | 10000 | 78 | 316 |
| CNC(=O)[C@@H](NC(=O)c1cc(NC(=O)c2cc3c(c(OC)c2)OCC(=O)N3)cc(B(O)O)c1)C1CCCCC1 | 0.4 | 251 | – | 631 |
| CNC(=O)[C@@H](NC(=O)c1cc(NC(=O)c2cc(F)cc3nccnc23)cc(B(O)O)c1)C1CCCCC1 | 0.7 | 5.01 | 1 | 6.31 |
| CNC(=O)[C@H](NC(=O)c1cc(NC(=O)c2cc(Cl)cc3c2OCC(=O)N3)cc(B(O)O)c1)C1CCCCC1 | 3.3 | 6310 | 7 | 1580 |
| COc1ccc2c(OC)cc(C(=O)Nc3cc(B(O)O)cc(C(=O)N[C@H]4CCCOC4)c3)nc2c1 | – | 31600 | – | – |
| COc1ccc2c(OC)cc(C(=O)N(C)c3cc(B(O)O)cc(C(=O)NC(C)C)c3)nc2c1 | – | > 100000 | – | > 100000 |

Source: ChEMBL document CHEMBL5537199, “Discovery and SAR Study of Boronic Acid-Based Selective PDE3B Inhibitors from a Novel DNA-Encoded Library” (J Med Chem, 2024)
